Results on one compound are retold here after ChEMBL document CHEMBL3259690, “Synthesis, structure-activity relationships, and biological studies of chromenochalcones as potential antileishmanial agents” (J Med Chem, 2014).

The term inhibition in vivo denotes the drop in the measured response relative to a control, in per cent. As usually defined, the AUC(0-inf) is the area under the concentration-time curve extrapolated to infinity. As a reminder, the CL/F is the apparent clearance, not corrected for the fraction that reaches the circulation. For orientation: Cmax means the highest concentration seen after dosing. Usually inhibition stands for the percentage by which the read-out fell short of the control. One may read the Vd/F as the apparent distribution volume after extravascular dosing.

Calls of active or inactive are those of the source. The rule behind the calls is not given here.

Series [1] concerns Leishmania donovani. Put plainly: Antileishmanial activity against Leishmania donovani MHOM/IN/80/Dd8 amastigotes infected in syrian golden hamster assessed as decrease in parasite count in spleen at 50 mg/kg/day, po for 5 days measured on day 28 after last dose administration by giemsa staining. The series is classed as functional. Particulars: MHOM/IN/80/Dd8, Spleen. An outline of the steps: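 Golden hamsters of either sex infected intracardially with 1 × 10⁷ L. donovani Dd8 amastigotes. After 15−20 days, pretreatment spleen biopsy; animals with +1 grade infection (5−10 amastigotes/100 spleen cell nuclei) used, 5−6 per compound. Aqueous suspensions dosed IP or PO for 5−10 consecutive days starting 2 days after biopsy. Splenic biopsies on day 7 and 28 after last dose, Giemsa counts; PI = 100 − [(ANAT×100)/(INAT×TIUC)].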

Series [2] relates to J774.A1. In words: Decrease in IL-10 production in mouse J774A1 cells infected with Leishmania donovani at IC50 concentration after 24 hrs by sandwich ELISA relative to control. The series is classed as functional. An outline of the steps:
(§1)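 J774A.1 macrophages (1 × 10⁶) infected with Leishmania at 1:10, treated in 6-well plates at the compound's IC₅₀ concentration, 37 °C, CO₂. Supernatants from normal, infected-untreated and infected-treated cells collected after 24 h. IL-12, TNF-α, IL-10 and TGF-β measured by sandwich ELISA at 450 nm, in pg/mL. Two independent experiments in duplicate, mean ± SD; Student's t test against infected control.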

In series [3] the test system is Leishmania donovani. Put plainly: Induction of apoptosis in Leishmania donovani MHOM/IN/80/Dd8 promastigotes assessed as drop in mitochondrial membrane potential at 0.78 uM after 72 hrs by JC-1 dye based flow cytometry (reference value: 5.87%). It counts as functional. For orientation: A flow cytometer gives signals particle by particle.
Series [4] concerns Leishmania donovani. Put plainly: Induction of early apoptosis in Leishmania donovani MHOM/IN/80/Dd8 promastigotes at 0.78 uM after 6 hrs by Annexin V-FITC/propidium iodide staining based flow cytometry (reference value: 13.70%). The series is classed as functional.
Series [5] concerns J774.A1. In words: Increase in TNF-alpha production in mouse J774A1 cells infected with Leishmania donovani at IC50 concentration after 24 hrs by sandwich ELISA relative to control. The series is classed as functional. Put shortly: as §1
In general terms: An ELISA detects its analyte on a solid surface through an enzyme-linked reagent.

Series [6] deals with Leishmania donovani. In words: Induction of early apoptosis in Leishmania donovani MHOM/IN/80/Dd8 promastigotes at 0.78 uM after 24 hrs by Annexin V-FITC/propidium iodide staining based flow cytometry (reference value: 13.70%). The series is classed as functional.
Series [7] in a line: AUC (0 to infinity) in Syrian golden hamster at 100 mg/kg, po administered via gavage as single dose by HPLC-UV analysis. Particulars: plasma. Set-up: time infinity, dose 100 mg/kg, route oral. It counts as ADME, organism-based, Mesocricetus auratus.
Series [8] relates to Leishmania donovani. Put plainly: Induction of early apoptosis in Leishmania donovani MHOM/IN/80/Dd8 promastigotes at 0.78 uM after 12 hrs by Annexin V-FITC/propidium iodide staining based flow cytometry (reference value: 13.70%). The series is classed as functional.
The nature of series [9]: Apparent oral clearance in Syrian golden hamster at 100 mg/kg, po administered via gavage as single dose by HPLC-UV analysis. It counts as ADME, organism-based, Mesocricetus auratus. Also noted: dose 100 mg/kg, route oral. The note with it: in vivo. An outline of the steps: (§2)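 Male Syrian golden hamsters (100 ± 15 g) given a single oral dose of 100 mg/kg. Plasma stored at −70 °C and assayed by HPLC-UV. Concentration–time profiles analysed non-compartmentally; values mean ± SD.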

Series [10] can be described thus: Stability of the compound in simulated gastric fluid at 10 uM by HPLC-UV analysis. It counts as physicochemical. Particulars: simulated gi fluid. An outline of the steps:
(§3)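 Simulated gastric and intestinal fluids made to USP specifications. Compound at 10 μM incubated in SGF sampled at 0, 15, 30 and 60 min, and in SIF at 0, 30, 60, 90 and 120 min. Mean ± SEM.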

In series [11] the test system is Leishmania donovani. Put plainly: Induction of apoptosis in Leishmania donovani MHOM/IN/80/Dd8 promastigotes assessed as drop in mitochondrial membrane potential at 0.78 uM after 6 hrs by JC-1 dye based flow cytometry (reference value: 5.87%). The series is classed as functional.
Series [12] in a line: Selectivity index, ratio of CC50 for African green monkey Vero cells to IC50 for Leishmania donovani MHOM/IN/80/Dd8 intracellular amastigote form expressing luciferase gene infected in mouse J774A1 cells. It counts as functional, J774.A1. An outline of the steps: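 Ratio of CC₅₀ in Vero cells (72 h MTT) to IC₅₀ against luciferase-expressing amastigotes in J774A.1 macrophages (72 h luminescence).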

The test system of series [13] is Leishmania donovani. Put plainly: Induction of necrosis in Leishmania donovani MHOM/IN/80/Dd8 promastigotes at 0.78 uM after 72 hrs by Annexin V-FITC/propidium iodide staining based flow cytometry. It counts as functional, organism-based.
Series [14] in a line: Stability of the compound in simulated intestinal fluid assessed as compound degradation at 10 uM by HPLC-UV analysis. It counts as physicochemical. Particulars: read-out: Drug degradation. Put shortly:
as §3

Series [15] has as its system Leishmania donovani. In words: Induction of apoptosis in Leishmania donovani MHOM/IN/80/Dd8 promastigotes assessed as drop in mitochondrial membrane potential at 0.78 uM after 12 hrs by JC-1 dye based flow cytometry (reference value: 5.87%). It counts as functional.
The nature of series [16]: Half life in syrian golden hamster liver S9 fraction at 10 uM in presence of NADPH. The series is classed as ADME, subcellular, Mesocricetus auratus. Put shortly: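 Hamster liver S9 (2 mg/mL protein), 50 mM Tris, 20 mM MgCl₂, 2 mM NADPH preincubated 10 min, then compound added at 10 μM final (1% organic) at 37 °C in triplicate. Sampled 0−60 min; no-NADPH control sampled at 0, 15, 30 and 60 min. Quenched with ice-cold methanol, extracted by LLE. Data as % parent remaining versus 0 min; testosterone as positive control.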

Series [17] in a line: Cmax in Syrian golden hamster at 100 mg/kg, po administered via gavage as single dose by HPLC-UV analysis. It counts as ADME, organism-based, Mesocricetus auratus. Set-up: dose 100 mg/kg, route oral. Particulars: in vivo. An outline of the steps: as §2
For series [18], the system named is Leishmania donovani. In words: Induction of early apoptosis in Leishmania donovani MHOM/IN/80/Dd8 promastigotes at 0.78 uM after 48 hrs by Annexin V-FITC/propidium iodide staining based flow cytometry (reference value: 13.70%). It counts as functional.
The nature of series [19]: Terminal half life in Syrian golden hamster at 100 mg/kg, po administered via gavage as single dose by HPLC-UV analysis. The series is classed as ADME, organism-based, Mesocricetus auratus. Also noted: dose 100 mg/kg, route oral. Particulars: in vivo, read-out: beta t1/2 (converted). An outline of the steps:
as §2

The subject of series [20] is Leishmania donovani. Put plainly: Antileishmanial activity against extracellular promastigote form of Leishmania donovani MHOM/IN/80/Dd8 expressing firefly luciferase gene assessed as inhibition of parasitic multiplication at 25 uM after 96 hrs by luminescence analysis. The series is classed as functional. Particulars: MHOM/IN/80/Dd8, 96 h. Put shortly:
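Late-log luciferase-expressing Dd8 promastigotes, 5 × 10⁵/mL in complete M-199, incubated with compound at 24 °C for 96 h. Aliquot mixed with Steady Glo and luminescence read as RLU. Inhibition of multiplication taken from luciferase signal of treated versus untreated parasites.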

A short description of series [21]: Apparent oral volume of distribution in Syrian golden hamster at 100 mg/kg, po administered via gavage as single dose by HPLC-UV analysis. It counts as ADME, organism-based, Mesocricetus auratus. Also noted: dose 100 mg/kg, route oral. Particulars: in vivo. Put shortly: as §2
Series [22] concerns J774.A1. Put plainly: Induction of nitric oxide production in mouse J774A1 cells infected with Leishmania donovani after 24 hrs by Griess reagent based spectrophotometric analysis relative to control. It counts as functional. Put shortly: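 Infected J774A.1 macrophages (1 × 10⁶/mL) incubated with compound for 24 h; LPS 10 μg/mL as stimulant. Supernatant mixed 1:1 with Griess reagent at room temperature, absorbance at 540 nm, nitrite reported in μM. Normal, infected-untreated and infected-treated cells compared. Two independent experiments, mean ± SD; Student's t test against infected control.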

For `CC(C)=CCCC1(C)C=Cc2c(ccc(C(=O)/C=C/c3cccnc3)c2O)O1` (configuration not stated), the inhibition in vivo at 50 mg/kg/day with Leishmania donovani [1] amounted to 55.4%. Besides, the “fold change (FC)” value was found to be 7.11 with J774.A1 [2], 11.6 in the series with J774.A1 [5] and 6.3 in the series with J774.A1 [22]. The Activity worked out at 69.59% in the series on Leishmania donovani [3]; 27.04% with Leishmania donovani [4]; 30.79% in the series on Leishmania donovani [6]; 28.93% with Leishmania donovani [8]; 10.47% in the series on Leishmania donovani [11]; 17.46% in the series with Leishmania donovani [15]. The compound further showed an Activity in the series on Leishmania donovani [18] of 37.62%. Moreover, the AUC(0-inf) in series [7] was found to be 3700 ng·h/mL. In addition, the CL/F in series [9] was 464 mL/min/kg. Besides, the Stability result in series [10] is “Stable”. Further, the “Ratio CC50/IC50” value in series [12] is given as 7.5. Further, the outcome in the series with Leishmania donovani [13] was inactive. For the same compound, the degraded at 10 µM in series [14] is 30%. In addition, the half-life at 10 µM in [16] came out at 0.63 h. In addition, in [17], the Cmax was 820 ng/mL. The half-life in [19] was 7.4 h. In addition, the inhibition at 25 µM in the series on Leishmania donovani [20] was determined as 99.8%. Also, in [21], the Vd/F was determined as 392 L/kg.
